Source: ChEMBL document CHEMBL1149773, “Synthesis, determination of the lipophilicity, anticancer and antimicrobial properties of some fused 1,2,4-triazole derivatives” (Eur J Med Chem, 2008)

Columns and labels:
[1] = Lipophilicity, log kw in acetonitrile aqueous system at pH 3.5; format: physicochemical
Summary of the method: (§1)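 RP-HPLC on an octadecyl silica column (150 × 4.6 mm, 5 µm) at 22 ± 1 °C, flow 1.0 mL min⁻¹, UV detection at 254 nm. Mobile phase was methanol, acetonitrile or dioxane with water and 0.01 M phosphate buffer pH 3.5 containing 0.05 M DEA. log k_W was extrapolated to pure water by regression.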

[2] = Lipophilicity, log kw in dioxane aqueous system at pH 3.5; format: physicochemical; details: buffer; summary of the method: as §1
[3] = Lipophilicity, log kw in methanol aqueous system at pH 3.5; format: physicochemical; summary of the method: as §1
[4] = Antiproliferative activity against human skin fibroblast assessed as cell viability at 50 uM by MTT assay; format: cell-based; details: human skin fibroblasts, read-out: Activity
Summary of the method: (§2)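 MTT viability assay on primary human skin fibroblasts grown in DMEM with 10% FBS and penicillin/streptomycin. Compounds were dissolved in DMSO and given at 1, 50 or 100 µM for 24 h. Cells were washed in HEPES-buffered medium (pH 7.4) and then given MTT 0.5 mg mL⁻¹ for 45 min at 37 °C. Formazan was dissolved in DMSO and read at 570 nm. Viability is % of control; three independent measurements.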

[5] = Antiproliferative activity against human skin fibroblast assessed as cell viability at 1 uM by MTT assay; format: cell-based; details: human skin fibroblasts, read-out: Activity
Summary of the method: (§3)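 Log-phase cells, kept in supplemented RPMI 1640 (HSF in DMEM/10% FBS) at 37 °C, 5% CO2, were exposed 24 h to 1, 50 or 100 µM compound from DMSO. They were washed, given 0.5 mg/mL MTT in HEPES buffer pH 7.4 for 45 min at 37 °C, and formazan was dissolved in DMSO and read at 570 nm. Values are % viability versus control from three independent measurements.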

HeLa [6] = assay: Antiproliferative activity against human HeLa cells assessed as cell viability at 100 uM by MTT assay; format: functional; details: read-out: Activity; summary of the method: as §3
[7] = Antiproliferative activity against human skin fibroblast assessed as cell viability at 100 uM by MTT assay; format: cell-based; details: human skin fibroblasts, read-out: Activity; summary of the method: as §2
[8] = Antiproliferative activity against human RPMI cells assessed as cell viability at 50 uM by MTT assay; format: functional; details: read-out: Activity; summary of the method: as §3
HeLa [9] = assay: Antiproliferative activity against human HeLa cells assessed as cell viability at 1 uM by MTT assay; format: functional; details: read-out: Activity; summary of the method: as §3
[10] = Antiproliferative activity against human RPMI cells assessed as cell viability at 1 uM by MTT assay; format: functional; details: read-out: Activity; summary of the method: as §3
HeLa [11] = assay: Antiproliferative activity against human HeLa cells assessed as cell viability at 50 uM by MTT assay; format: functional; details: read-out: Activity; summary of the method: as §3
[12] = Antiproliferative activity against human RPMI cells assessed as cell viability at 100 uM by MTT assay; format: functional; details: read-out: Activity; summary of the method: as §3

Row | Compound | logKw [1] | logKw [2] | logKw [3] | viability at 50 µM [4] | viability at 1 µM [5] | viability at 100 µM (HeLa [6]) | viability at 100 µM [7] | viability at 50 µM [8] | viability at 1 µM (HeLa [9]) | viability at 1 µM [10] | viability at 50 µM (HeLa [11]) | viability at 100 µM [12]
1 | Clc1ccc(N2CCn3cnnc32)cc1Cl | 2.11 | 2.49 | 2.92 | – | – | – | – | – | – | – | – | –
2 | c1ccc(OCc2nnc3n2CCN3c2ccccc2)cc1 | 1.37 | 1.78 | 1.62 | 87.6% | 91.7% | 70.3% | 83% | 99% | 85.3% | 104% | 71.1% | 101%
3 | Cc1cc(Cl)ccc1OCc1nnc2n1CCN2c1ccc(Cl)cc1 | 3.7 | 3.87 | 4.61 | 74% | 79.5% | 71% | 71% | 32.4% | 92.1% | 46.4% | 71.8% | 31.1%
4 | COc1ccc(N2CCn3c(COc4ccc(Cl)cc4)nnc32)cc1 | 1.54 | 1.52 | 1.88 | 67.1% | 80.3% | 68.9% | 64.6% | 98.4% | 81.5% | 99.7% | 72.1% | 94.9%

More lines, main results first:

Row | logKw [1] | logKw [2] | logKw [3] | Compound | viability at 50 µM [4] | viability at 1 µM [5] | viability at 100 µM (HeLa [6]) | viability at 100 µM [7] | viability at 50 µM [8] | viability at 1 µM (HeLa [9]) | viability at 1 µM [10] | viability at 50 µM (HeLa [11]) | viability at 100 µM [12]
5 | 1.37 | 1.16 | 1.62 | c1ccc(N2CCn3cnnc32)cc1 | 89.5% | 97.6% | 72.8% | 85.6% | 102% | 73.2% | 99.3% | 75.4% | 97.6%
6 | 3.23 | 3.41 | 4.38 | Clc1ccc(OCc2nnc3n2CCN3c2ccc(Cl)cc2)cc1 | 63.8% | 88.7% | 52.4% | 16.2% | 34.5% | 63.2% | 60.1% | 56.3% | 34%
